Test results taken from ChEMBL document CHEMBL4024762, “Discovery of N-(3-Carbamoyl-5,5,7,7-tetramethyl-5,7-dihydro-4H-thieno[2,3-c]pyran-2-yl)-lH-pyrazole-5-carboxamide (GLPG1837), a Novel Potentiator Which Can Open Class III Mutant Cystic Fibrosis Transmembrane Conductance Regulator (CFTR) Channels to a High Extent” (J Med Chem, 2018).
Values after ≈ are worked out from the molar mass of the structure shown. One block for each compound: values may come before it. Active and inactive are the calls of the source. No cut-off for these calls is given here.

Experiments:
[1] = tested on: Cystic fibrosis transmembrane conductance regulator (Homo sapiens), P13569 [G551D]; assay: (§1) Potentiation of CFTR G551D mutant (unknown origin) expressed in HEK293 cells incubated for 10 mins in presence of forskolin measured for 2 mins by YFP halide assay; format: cell-based; parameters: concentration or dose not given beside the values
Chain of Cystic fibrosis transmembrane conductance regulator (Homo sapiens), P13569 [G551D] (P13569 whole entry G551D): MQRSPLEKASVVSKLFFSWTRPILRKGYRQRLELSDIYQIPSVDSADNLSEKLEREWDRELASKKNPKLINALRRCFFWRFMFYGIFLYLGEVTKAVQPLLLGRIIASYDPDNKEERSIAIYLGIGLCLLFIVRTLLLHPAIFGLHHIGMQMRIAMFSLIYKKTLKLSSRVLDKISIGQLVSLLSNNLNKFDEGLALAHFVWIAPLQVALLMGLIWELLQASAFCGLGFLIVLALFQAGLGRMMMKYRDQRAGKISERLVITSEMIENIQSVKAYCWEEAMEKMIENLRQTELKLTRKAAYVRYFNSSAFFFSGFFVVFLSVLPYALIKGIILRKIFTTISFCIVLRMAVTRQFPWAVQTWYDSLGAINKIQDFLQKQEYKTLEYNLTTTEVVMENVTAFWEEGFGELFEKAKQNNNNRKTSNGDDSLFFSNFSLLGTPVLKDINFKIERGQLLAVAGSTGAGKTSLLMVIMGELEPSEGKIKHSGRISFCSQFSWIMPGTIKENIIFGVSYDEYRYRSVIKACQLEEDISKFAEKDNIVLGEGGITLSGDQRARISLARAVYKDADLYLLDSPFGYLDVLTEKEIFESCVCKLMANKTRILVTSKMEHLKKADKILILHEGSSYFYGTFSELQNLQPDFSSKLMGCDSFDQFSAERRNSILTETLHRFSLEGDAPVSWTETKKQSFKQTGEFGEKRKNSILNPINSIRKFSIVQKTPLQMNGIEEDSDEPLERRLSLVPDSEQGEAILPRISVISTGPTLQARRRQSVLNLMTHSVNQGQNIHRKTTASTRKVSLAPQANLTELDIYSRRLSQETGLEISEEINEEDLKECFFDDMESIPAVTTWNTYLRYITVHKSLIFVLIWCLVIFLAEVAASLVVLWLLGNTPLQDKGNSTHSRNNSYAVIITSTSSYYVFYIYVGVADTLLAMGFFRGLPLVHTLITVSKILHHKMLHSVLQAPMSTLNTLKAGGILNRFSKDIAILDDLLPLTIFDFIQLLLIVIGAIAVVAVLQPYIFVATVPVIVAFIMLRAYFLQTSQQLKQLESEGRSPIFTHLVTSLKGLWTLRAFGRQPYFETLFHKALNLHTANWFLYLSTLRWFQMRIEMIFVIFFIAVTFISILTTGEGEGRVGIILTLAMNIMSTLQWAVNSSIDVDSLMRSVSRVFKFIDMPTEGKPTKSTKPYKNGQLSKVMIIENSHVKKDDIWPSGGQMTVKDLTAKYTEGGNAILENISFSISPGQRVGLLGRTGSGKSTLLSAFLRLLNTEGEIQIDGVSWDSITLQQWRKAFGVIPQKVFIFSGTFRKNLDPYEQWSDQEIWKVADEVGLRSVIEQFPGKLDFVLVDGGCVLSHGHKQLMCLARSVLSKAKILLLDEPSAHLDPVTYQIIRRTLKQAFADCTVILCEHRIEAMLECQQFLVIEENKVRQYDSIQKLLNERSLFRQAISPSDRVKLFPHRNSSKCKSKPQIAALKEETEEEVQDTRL
In short: (§2)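 HEK293 cells transfected with the mutant CFTR (G551D, G178R, S549N or R117H) and YFP (H148Q/I152L/F47L), seeded directly after transfection, then 24 h at 37°C. Treated 10 min at room temperature with 10 µM forskolin plus potentiator. Fluorescence read for 2 min across addition of NaI buffer (375 mM NaI). Activity = 1-(F/F0).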

[2] = target: Cystic fibrosis transmembrane conductance regulator (Homo sapiens, UniProt P13569, F508DEL); assay: (§3) Potentiation of CFTR F508del mutant (unknown origin) expressed in human CFBE41o cells incubated for 10 mins in presence of forskolin measured for 7 secs by YFP halide assay; format: cell-based
Chain of Cystic fibrosis transmembrane conductance regulator (Homo sapiens, UniProt P13569, F508DEL) (P13569 as listed by the source): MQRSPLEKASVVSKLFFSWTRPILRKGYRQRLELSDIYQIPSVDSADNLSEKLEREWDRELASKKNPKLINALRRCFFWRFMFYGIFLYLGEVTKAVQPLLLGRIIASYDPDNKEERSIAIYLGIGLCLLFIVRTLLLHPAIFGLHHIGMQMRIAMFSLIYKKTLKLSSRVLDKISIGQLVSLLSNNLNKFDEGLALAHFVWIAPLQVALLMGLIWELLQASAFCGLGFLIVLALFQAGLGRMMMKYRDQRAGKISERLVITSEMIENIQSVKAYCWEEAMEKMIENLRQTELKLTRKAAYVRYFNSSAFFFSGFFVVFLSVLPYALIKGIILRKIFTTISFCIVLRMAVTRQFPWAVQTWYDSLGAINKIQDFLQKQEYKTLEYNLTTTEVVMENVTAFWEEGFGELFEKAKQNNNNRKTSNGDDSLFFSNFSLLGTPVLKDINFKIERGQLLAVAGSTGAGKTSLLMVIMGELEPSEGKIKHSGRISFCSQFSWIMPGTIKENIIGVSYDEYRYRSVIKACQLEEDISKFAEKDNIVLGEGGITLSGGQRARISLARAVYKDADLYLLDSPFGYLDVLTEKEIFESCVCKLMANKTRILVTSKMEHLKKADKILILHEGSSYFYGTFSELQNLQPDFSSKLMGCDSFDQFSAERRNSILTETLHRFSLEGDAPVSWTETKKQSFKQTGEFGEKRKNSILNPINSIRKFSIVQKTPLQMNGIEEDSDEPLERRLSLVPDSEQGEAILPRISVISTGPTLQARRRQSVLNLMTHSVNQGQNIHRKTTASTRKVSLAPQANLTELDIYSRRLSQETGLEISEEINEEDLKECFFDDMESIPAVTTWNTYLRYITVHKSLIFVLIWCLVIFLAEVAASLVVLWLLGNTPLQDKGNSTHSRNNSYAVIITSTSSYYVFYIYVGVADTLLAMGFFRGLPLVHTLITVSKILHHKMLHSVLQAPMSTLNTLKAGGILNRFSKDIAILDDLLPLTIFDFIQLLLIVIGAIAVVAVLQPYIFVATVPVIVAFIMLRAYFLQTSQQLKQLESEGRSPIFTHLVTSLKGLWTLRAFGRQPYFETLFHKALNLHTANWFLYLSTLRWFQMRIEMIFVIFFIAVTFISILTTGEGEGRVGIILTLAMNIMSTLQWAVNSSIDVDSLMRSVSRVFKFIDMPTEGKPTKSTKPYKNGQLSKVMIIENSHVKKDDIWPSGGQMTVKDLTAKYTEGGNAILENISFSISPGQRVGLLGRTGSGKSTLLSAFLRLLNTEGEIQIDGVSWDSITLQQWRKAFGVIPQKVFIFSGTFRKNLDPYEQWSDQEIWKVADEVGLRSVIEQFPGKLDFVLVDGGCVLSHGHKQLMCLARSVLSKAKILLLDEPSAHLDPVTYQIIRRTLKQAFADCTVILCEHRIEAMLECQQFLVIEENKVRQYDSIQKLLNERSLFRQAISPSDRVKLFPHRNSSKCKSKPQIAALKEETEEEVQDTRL
In short: (§4)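 CFBE41o- cells (CF bronchial line) transduced by adenovirus with F508del CFTR and YFP (H148Q/I152L/F47L). Cells held 24 h at 27°C, then treated 10 min at room temperature with 10 µM forskolin plus potentiator. YFP fluorescence read for 7 s across addition of NaI buffer (137 mM NaI). Activity = 1-(F/F0).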

[3] = tested on: Cystic fibrosis transmembrane conductance regulator (Homo sapiens), P13569 [F508del]; assay: as §3; format: cell-based; parameters: concentration or dose not given beside the values; in short: as §4
Chain of Cystic fibrosis transmembrane conductance regulator (Homo sapiens), P13569 [F508del] (P13569 as listed by the source): as above

Homo sapiens [4] = species on record: Homo sapiens; assay: Selectivity ratio of EC50 for CFTR G551D mutant (unknown origin) to EC50 for CFTR F508del mutant (unknown origin)
[5] = target: T1, Cystic fibrosis transmembrane conductance regulator (Homo sapiens, UniProt P13569, G551D); assay: as §1; format: cell-based; in short: as §2
T1 sequence (P13569 whole entry G551D): as the sequence (P13569 whole entry G551D) above

Cytochrome P450 1A2 = target: T2, Cytochrome P450 1A2 (Homo sapiens, UniProt P05177); assay: Inhibition of CYP1A2 (unknown origin); format: ADME
T2 sequence (P05177 whole entry): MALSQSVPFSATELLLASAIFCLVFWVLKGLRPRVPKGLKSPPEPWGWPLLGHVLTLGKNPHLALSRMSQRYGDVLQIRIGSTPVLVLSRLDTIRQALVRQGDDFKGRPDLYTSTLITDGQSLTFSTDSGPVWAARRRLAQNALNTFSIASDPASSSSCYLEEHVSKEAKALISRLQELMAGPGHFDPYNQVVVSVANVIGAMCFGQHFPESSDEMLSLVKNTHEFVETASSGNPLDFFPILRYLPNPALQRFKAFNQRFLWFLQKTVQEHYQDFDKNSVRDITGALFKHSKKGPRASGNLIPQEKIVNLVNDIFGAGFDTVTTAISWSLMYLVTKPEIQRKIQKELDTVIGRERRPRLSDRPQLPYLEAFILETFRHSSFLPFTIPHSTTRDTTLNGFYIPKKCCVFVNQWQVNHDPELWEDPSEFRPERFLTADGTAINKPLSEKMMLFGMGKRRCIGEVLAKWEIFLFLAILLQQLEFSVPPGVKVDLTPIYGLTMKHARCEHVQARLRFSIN

[6] = Clearance in dog at 1 mg/kg, iv; format: ADME, organism-based, Canis lupus familiaris; settings: in vivo
In short: (§5)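 IV PK in rat and dog at 1 mg/kg. Cl, Cl,unb (L/h/kg), Vd (L/kg) and T1/2 (h) were derived from plasma levels.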

[7] = tested on: Cystic fibrosis transmembrane conductance regulator (Homo sapiens), P13569 [S549N]; assay: Potentiation of CFTR S549N mutant (unknown origin) expressed in HEK293 cells incubated for 10 mins in presence of forskolin measured for 2 mins by YFP halide assay relative to ivacaftor; format: cell-based
Chain of Cystic fibrosis transmembrane conductance regulator (Homo sapiens), P13569 [S549N] (P13569 whole entry S549N): as the sequence (P13569 whole entry G551D) above, with S549N, D551G counted along it

[8] = AUC in rat at 300 mg/kg, po; format: ADME, organism-based; settings: in vivo
[9] = target: Voltage-gated inwardly rectifying potassium channel KCNH2 (Homo sapiens, UniProt Q12809); assay: Inhibition of human ERG by manual patch clamp method
Chain of Voltage-gated inwardly rectifying potassium channel KCNH2 (Q12809 whole entry): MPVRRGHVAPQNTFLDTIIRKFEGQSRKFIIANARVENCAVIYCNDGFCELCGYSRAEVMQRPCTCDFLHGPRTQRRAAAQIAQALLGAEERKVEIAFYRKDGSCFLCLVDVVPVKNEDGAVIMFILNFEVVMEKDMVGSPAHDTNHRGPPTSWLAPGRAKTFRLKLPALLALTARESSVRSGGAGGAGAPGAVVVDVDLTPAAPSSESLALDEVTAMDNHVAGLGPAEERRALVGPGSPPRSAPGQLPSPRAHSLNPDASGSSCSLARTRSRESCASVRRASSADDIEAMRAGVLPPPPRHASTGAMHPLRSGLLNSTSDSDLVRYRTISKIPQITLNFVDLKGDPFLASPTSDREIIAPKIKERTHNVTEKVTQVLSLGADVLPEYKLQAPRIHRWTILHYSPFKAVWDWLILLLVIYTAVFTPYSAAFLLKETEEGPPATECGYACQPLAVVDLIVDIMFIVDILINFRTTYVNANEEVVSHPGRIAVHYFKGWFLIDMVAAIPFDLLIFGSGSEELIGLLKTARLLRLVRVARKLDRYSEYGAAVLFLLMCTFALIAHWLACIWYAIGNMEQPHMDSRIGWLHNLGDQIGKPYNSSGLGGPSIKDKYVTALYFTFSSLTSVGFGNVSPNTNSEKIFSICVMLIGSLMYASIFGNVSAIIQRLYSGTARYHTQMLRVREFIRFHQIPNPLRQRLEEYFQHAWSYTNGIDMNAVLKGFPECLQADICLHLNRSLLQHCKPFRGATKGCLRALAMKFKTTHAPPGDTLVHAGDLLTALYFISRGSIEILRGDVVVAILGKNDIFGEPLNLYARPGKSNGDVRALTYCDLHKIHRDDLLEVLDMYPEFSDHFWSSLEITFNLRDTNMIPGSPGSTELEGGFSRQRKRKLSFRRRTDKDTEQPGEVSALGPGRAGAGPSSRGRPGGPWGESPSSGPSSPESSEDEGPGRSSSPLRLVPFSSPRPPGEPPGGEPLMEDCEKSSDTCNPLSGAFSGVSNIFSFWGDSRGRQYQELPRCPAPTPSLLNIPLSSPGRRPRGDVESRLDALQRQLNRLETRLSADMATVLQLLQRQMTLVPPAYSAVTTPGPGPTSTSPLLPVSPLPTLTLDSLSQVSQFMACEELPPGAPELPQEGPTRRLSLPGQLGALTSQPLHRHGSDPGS

[10] = AUC in rat at 5 mg/kg, po; format: ADME, organism-based; settings: in vivo
Cytochrome P450 2C19 = Cytochrome P450 2C19 (Homo sapiens, UniProt P33261); assay: Inhibition of CYP2C19 (unknown origin); format: ADME
Chain of Cytochrome P450 2C19 (P33261 whole entry): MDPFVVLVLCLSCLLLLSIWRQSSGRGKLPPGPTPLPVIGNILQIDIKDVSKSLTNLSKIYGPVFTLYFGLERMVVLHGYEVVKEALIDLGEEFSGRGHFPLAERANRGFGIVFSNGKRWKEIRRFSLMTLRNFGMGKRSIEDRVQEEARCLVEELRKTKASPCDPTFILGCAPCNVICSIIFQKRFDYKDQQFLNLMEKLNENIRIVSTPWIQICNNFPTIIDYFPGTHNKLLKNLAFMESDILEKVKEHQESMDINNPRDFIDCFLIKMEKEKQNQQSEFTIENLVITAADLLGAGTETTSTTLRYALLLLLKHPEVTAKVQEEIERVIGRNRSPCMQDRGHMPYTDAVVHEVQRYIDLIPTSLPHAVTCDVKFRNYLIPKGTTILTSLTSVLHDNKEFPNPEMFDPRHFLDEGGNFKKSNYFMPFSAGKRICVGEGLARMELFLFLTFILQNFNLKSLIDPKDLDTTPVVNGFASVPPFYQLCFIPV

[11] = Cmax in rat at 300 mg/kg, po; format: ADME, organism-based; parameters: dose 300 mg/kg, route oral; settings: in vivo
[12] = Thermodynamic solubility of the compound at pH 3; format: physicochemical; settings: buffer, read-out: Therm_solubility
Cytochrome P450 2D6 = Cytochrome P450 2D6 (Homo sapiens, UniProt P10635); assay: Inhibition of CYP2D6 (unknown origin); format: ADME
[13] = Thermodynamic solubility of the compound at pH 7.4; format: physicochemical; settings: buffer, read-out: Therm_solubility
[14] = Volume of distribution in dog at 1 mg/kg, iv; format: ADME, organism-based, Canis lupus familiaris; settings: in vivo; in short: as §5
[15] = Cmax in rat at 5 mg/kg, po; format: ADME, organism-based; parameters: dose 5 mg/kg, route oral; settings: in vivo
Canis familiaris = assay: Unbound clearance in dog at 1 mg/kg, iv; format: ADME, organism-based, Canis lupus familiaris; settings: in vivo; in short: as §5
Rattus norvegicus = assay: Unbound clearance in rat at 1 mg/kg, iv; format: ADME, organism-based; settings: in vivo; in short: as §5
[16] = tested on: Cystic fibrosis transmembrane conductance regulator (Homo sapiens), P13569 [G551D]; assay: Potentiation of CFTR G551D mutant in primary HBE cells assessed as increase in channel conductivity measured every 2 mins for 20 mins by TECC assay relative to ivacaftor; format: cell-based
[17] = Unbound intrinsic clearance in rat hepatocytes; format: ADME, cell-based, Hepatocyte
In short: (§6)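 Intrinsic clearance in liver microsomes or hepatocytes, corrected for non-specific binding using fraction unbound in microsomes (Fu,mic) or in hepatocyte incubations (Fu,inc).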

[18] = Permeability across apical to basolateral side in MDCK cells; format: ADME, cell-based, Canis lupus familiaris; settings: dog, read-out: permeability
Homo sapiens [19] = assay: Toxicity in human up to 2000 mg administered as single dose
[20] = Half life in rat at 1 mg/kg, iv; format: ADME, organism-based; settings: in vivo; in short: as §5
[21] = Oral bioavailability in rat at 5 mg/kg; format: ADME, organism-based; settings: in vivo
In short: (§7)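 F% in rat and dog after a 5 mg/kg PO dose, referenced to the 1 mg/kg IV PK parameters.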

[22] = tested on: Cystic fibrosis transmembrane conductance regulator (Homo sapiens), P13569 [F508del]; assay: Potentiation of CFTR F508del mutant in primary HBE cells assessed as increase in channel conductivity measured every 2 mins for 20 mins by TECC assay; format: cell-based
In short: (§8)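 TECC on primary epithelia bathed both sides in NaCl Ringer, pH 7.4, at 37°C. Apical amiloride 100 µM; forskolin 10 µM apical and basolateral. One compound concentration per transwell. EC50 derived from the increase in Ieq. Duplicate or triplicate, mean ± SEM; 10 µM CFTRinh-172 used for specificity.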

Cytochrome P450 3A4 = Cytochrome P450 3A4 (Homo sapiens, UniProt P08684); assay: Inhibition of CYP3A4 (unknown origin); format: ADME
[23] = tested on: Cystic fibrosis transmembrane conductance regulator (Homo sapiens), P13569 [R117H]; assay: Potentiation of CFTR R117H mutant (unknown origin) expressed in HEK293 cells incubated for 10 mins in presence of forskolin measured for 2 mins by YFP halide assay relative to ivacaftor; format: cell-based
Chain of Cystic fibrosis transmembrane conductance regulator (Homo sapiens), P13569 [R117H] (P13569 whole entry R117H): as the sequence (P13569 whole entry G551D) above, with R117H, D551G counted along it

[24] = Unbound intrinsic clearance in rat microsomes; format: ADME, Microsome; in short: as §6
Homo sapiens [25] = assay: Toxicity in human up to 800 mg, bid administered for 14 days; settings: 336 h
[26] = Unbound intrinsic clearance in human hepatocytes; format: ADME, cell-based, Hepatocyte
Cytochrome P450 2C9 = Cytochrome P450 2C9 (Homo sapiens, UniProt P11712); assay: Inhibition of CYP2C9 (unknown origin); format: ADME
[27] = Volume of distribution in rat at 1 mg/kg, iv; format: ADME, organism-based; settings: in vivo; in short: as §5
[28] = Unbound intrinsic clearance in human microsomes; format: ADME, Microsome
[29] = tested on: Cystic fibrosis transmembrane conductance regulator (Homo sapiens), P13569 [G178R]; assay: Potentiation of CFTR G178R mutant (unknown origin) expressed in HEK293 cells incubated for 10 mins in presence of forskolin measured for 2 mins by YFP halide assay relative to ivacaftor; format: cell-based
Chain of Cystic fibrosis transmembrane conductance regulator (Homo sapiens), P13569 [G178R] (P13569 whole entry G178R): as the sequence (P13569 whole entry G551D) above, with G178R, D551G counted along it

[30] = Oral bioavailability in dog at 5 mg/kg; format: ADME, organism-based, Canis lupus familiaris; settings: in vivo; in short: as §7
[31] = target: T1, Cystic fibrosis transmembrane conductance regulator; assay: Potentiation of CFTR G551D mutant in primary HBE cells assessed as increase in channel conductivity measured every 2 mins for 20 mins by TECC assay; format: cell-based; in short: as §8
[32] = Efflux ratio of permeability in MDCK cells; format: ADME, cell-based, Canis lupus familiaris; settings: dog
[33] = Half life in dog at 1 mg/kg, iv; format: ADME, organism-based, Canis lupus familiaris; settings: in vivo; in short: as §5
[34] = Clearance in rat at 1 mg/kg, iv; format: ADME, organism-based; settings: in vivo; in short: as §5

Compound: CC1(C)Cc2c(sc(NC(=O)[C@H](O)C(C)(C)C)c2C(N)=O)C(C)(C)O1
Activity [1]: 31%
EC50 [2]: 127 nM
Activity [3]: 95%

Compound: CC1(C)Cc2c(sc(NC(=O)c3cn[nH]c3)c2C(N)=O)C(C)(C)O1
EC50 [2]: 125 nM

Compound: CC1(C)Cc2c(sc(NC(=O)C3(O)CC3)c2C(N)=O)C(C)(C)O1
EC50 [2]: 23 nM

Compound: Cc1ccc(C(=O)Nc2sc3c(c2C(N)=O)CCNC3)s1
Activity [3]: 3%

Compound: CC1(C)Cc2c(sc(NC(=O)C(C)(C)CO)c2C(N)=O)C(C)(C)O1
EC50 [2]: 75 nM

Compound: CC1(C)Cc2c(sc(NC(=O)c3ccccc3O)c2C(N)=O)CO1
Activity [1]: 51%
EC50 [5]: 490 nM
EC50 [2]: 13 nM
Activity [3]: 93%

Compound: CC1(C)Cc2c(sc(NC(=O)c3cc(C(F)(F)F)n[nH]3)c2C(N)=O)C(C)(C)O1
Activity [1]: 49%
Activity [3]: 107%

Compound: CC1(C)Cc2c(sc(NC(=O)C(C)(C)O)c2C(N)=O)C(C)(C)O1
EC50 [2]: 16 nM

Compound: Cc1n[nH]c(C(=O)Nc2sc3c(c2C(N)=O)CC(C)(C)OC3(C)C)c1Cl
Activity [1]: 68%
Activity [3]: 92%

Now from value to compound, other results behind:

Activity [1]: 58%
Ratio EC50 (Homo sapiens [4]): 2000
EC50 [2]: 0.54 nM
Activity [3]: 102%
Compound: CC(C)(C)CC(O)C(=O)Nc1sc2c(c1C(N)=O)CC(C)(C)OC2(C)C (stereo unspecified)

Activity [1]: 36%
EC50 [5]: 236 nM
EC50 [2]: 4 nM
Activity [3]: 98%
Compound: CC1Cc2c(sc(NC(=O)c3ccccc3O)c2C(N)=O)C(C)O1 (stereo unspecified)

Activity [1]: 77%
EC50 [2]: 2 nM
Activity [3]: 96%
Compound: CC1(C)Cc2c(sc(NC(=O)c3[nH]ncc3Cl)c2C(N)=O)C(C)(C)O1

EC50 [5]: 199 nM
EC50 [2]: 11 nM
Compound: Cc1[nH]nc(C(=O)Nc2sc3c(c2C(N)=O)CC(C)(C)OC3(C)C)c1Cl

EC50 [5]: 130 nM
EC50 [2]: 3 nM
Compound: CC1(C)Cc2c(sc(NC(=O)c3cc(C(F)(F)F)[nH]n3)c2C(N)=O)C(C)(C)O1

EC50 (Cytochrome P450 1A2): > 100000 nM
clearance [6]: 5.33 mL/min/kg
Efficacy [7]: 143%
AUC [8]: 68200 ng·h/mL
AUC [10]: 1540 ng·h/mL
EC50 (Cytochrome P450 2C19): > 100000 nM
Cmax [11]: 4670 ng/mL
solubility thermodynamic [12]: 11 µM (≈ 3.83 µg/mL)
EC50 (Cytochrome P450 2D6): > 100000 nM
solubility thermodynamic [13]: 8.6 µM (≈ 3 µg/mL)
Vd [14]: 1.4 L/kg
Cmax [15]: 331 ng/mL
CL free (Canis familiaris): 107 mL/min/kg
CL free (Rattus norvegicus): 400 mL/min/kg
Activity [16]: 200%
CL free [17]: 95 mL/min/kg
Papp A→B [18]: 11 ×10⁻⁶ cm/s
Activity [1]: 103%
EC50 [5]: 339 nM
half-life [20]: 1.84 h
bioavailability [21]: 67%
Activity [22]: Active
EC50 (Cytochrome P450 3A4): > 100000 nM
Efficacy [23]: 119%
CL free [24]: 28.3 mL/min/kg
CL free [26]: 30 mL/min/kg
EC50 (Cytochrome P450 2C9): > 100000 nM
Vd [27]: 4.8 L/kg
CL free [28]: 18.3 mL/min/kg
Efficacy [29]: 158%
bioavailability [30]: > 100%
EC50 [31]: 181 nM
efflux ratio [32]: 2.6
half-life [33]: 3 h
clearance [34]: 32 mL/min/kg
EC50 [2]: 3 nM
Activity [3]: 105%
Compound: CC1(C)Cc2c(sc(NC(=O)c3ccn[nH]3)c2C(N)=O)C(C)(C)O1
EC50 [9]: > 33000 nM
Activity (Homo sapiens [19]): Non-Toxic
Activity (Homo sapiens [25]): Non-Toxic
